The record followed here is PubChem BioAssay.

Active and inactive are the calls of the source.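 The calls were made as follows, unless noted: active = fluorescence slope higher than the sample average by over 3 SD (cut at about -0.22 in these data, passing the limit was not always enough); inactive = the rest.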

Experiment [1] is described as follows: inhibitors of TNFa-induced NFkB p65 translocation, primary screen, imaging, HUVEC, MLSMR starter and 10KST1 sets (AID 438;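 active = inhibition above 20% together with a positive visual image hit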;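 also: compound added about 3h40 before a 20 min TNFalpha stimulation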;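 as to inhibition: signal is the nuclear over cytoplasmic p65 intensity ratio per well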). The following applies: HUVEC TNFa-induced p65 nuclear translocation; cell count: measured here: nuclei count (cytotoxicity indicator), at 2.08 µM; inhibition: at 2 µM, stronger effect = higher value, 0% TNFa-plus-vehicle, 100% no-TNFa wells.
Experiment [2] in a line: inhibitors of mutant huntingtin aggregation, primary screen, imaging, exon1htt(103Q)mCFP cells, high-content imaging (AID 483;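 active = visual image review flags a hit and inhibition of aggregation exceeds 20%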;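 also: compound exposure lasted 3 days before fixation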;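 as to nuclei count: percent of the per-plate median nuclei count of sample wells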). The following applies: exon1htt(103Q)mCFP cell line, aggregate imaging, at 2 µM; inhibition of aggregation: stronger effect = higher value; nuclei count: measured here: cell count, toxicity.
Experiment [3] is described as follows: inhibitors of E-selectin induction by TNFa, primary screen, imaging, HUVEC, immunofluorescence, MLSMR starter and 10KST1 sets (AID 487;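 active = visually confirmed hit in the image check and inhibition above 20%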;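 as to inhibition: signal is fraction of cell area covered by stained E-selectin grains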;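 as to nuclei count: 100% = median nuclei count of all wells on the same plate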). The following applies: HUVEC TNFalpha-induced E-selectin immunofluorescence imaging, at 2 µM; inhibition: stronger effect = higher value; nuclei count: measured here: cell number, toxicity.
Experiment [4] concerns the target Voltage-gated potassium channel subunit beta-2 (Rattus norvegicus) (UniProt P62483). The experiment is described as follows: KvBeta enzyme negative modulators, primary screen, biochemical, NADPH fluorescence (AID 622).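 Also: slope of raw intensity against log time taken from 70 to 1610 s.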 The following applies: recombinant KvBeta, 4-cyanobenzaldehyde reduction, at 10 µM, stronger effect = higher value.
Experiment [5] has the same target. As to the kind of experiment: KvBeta positive modulators, primary screen, biochemical, NADPH fluorescence (AID 623;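 active = NADPH fluorescence slope more negative than the mean of all samples by about 3 SD, 99.7% confidence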;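 also: fluorescence intensity change per second fitted from 20 to 320 s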). The following applies: Recombinant KvBeta, NADPH fluorescence decrease slope, 10 min; at 10 µM; stronger effect = lower value.
The target of experiment [6] is Muscarinic acetylcholine receptor M4 (Homo sapiens) (UniProt P08173). As to the kind of experiment: compounds altering M4/GIRK thallium flux, either direction, primary screen, M4 allosteric agonist project, cell-based, HEK293 M4/GIRK, BTC-AM (AID 625;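 active = fluorescence slope after compound addition differing from the mean of all tested samples at 99.7% confidence, mostly higher but some lower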;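 also: thallium influx through GIRK channels coupled to M4 in HEK293 cells with BTC-AM dye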). The following applies: at 10 µM, actives lie on both sides. A digest of the protocol: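 Material: M4/GIRK1/GIRK2 stable HEK293 cell line. Medium: pH 7.3 thallium assay buffer. Dosing: single compound concentration, 10 µM final. Schedule: 1 h dye loading, 2 min kinetic read. Measured by: kinetic fluorescence with BTC-AM dye. Read-out: post-addition slope, 15–24 s, of baseline-normalized fluorescence. Benchmarks: carbachol and DMSO controls.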
Chain of Muscarinic acetylcholine receptor M4 (Homo sapiens) (P08173 whole entry, looked up): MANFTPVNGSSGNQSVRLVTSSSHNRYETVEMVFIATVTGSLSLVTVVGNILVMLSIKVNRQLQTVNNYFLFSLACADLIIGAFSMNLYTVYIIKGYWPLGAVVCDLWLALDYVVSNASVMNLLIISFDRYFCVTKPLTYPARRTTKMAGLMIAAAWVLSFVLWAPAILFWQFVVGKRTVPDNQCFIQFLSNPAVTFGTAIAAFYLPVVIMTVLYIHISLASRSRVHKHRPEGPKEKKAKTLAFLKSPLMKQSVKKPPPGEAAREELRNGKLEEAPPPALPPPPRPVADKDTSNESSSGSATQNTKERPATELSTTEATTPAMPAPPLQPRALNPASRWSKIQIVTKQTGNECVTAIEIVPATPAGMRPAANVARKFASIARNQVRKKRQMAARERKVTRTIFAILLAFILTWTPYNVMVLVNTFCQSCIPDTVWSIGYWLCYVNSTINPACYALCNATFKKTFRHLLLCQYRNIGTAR

Experiment [7] in a line: inhibitors of Sendai virus-induced IRF3 signaling, primary screen, TLR/RLR signaling modifier project, cell-based, Sendai virus stimulus, luciferase, 10K MLSCN set (AID 602276;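 active = inhibition at or above 50% at 10 µM; inactive = inhibition below 50%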;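 also: firefly luciferase from ISG56 promoter only with Renilla not read in this screen; 0% = Sendai virus plus DMSO and 100% = medium plus DMSO without virus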). The following applies: HEK293 RL24 IRF3 luciferase reporter, at 10 µM, stronger effect = higher value. In general terms: Reporter assays use an easily measured gene product as a stand-in for the process of interest.

Experiment [8] is described as follows: inhibitors of poly I:C-induced TLR3 signaling, primary screen, cell-based, poly I:C stimulus, luciferase, 10K MLSCN set (AID 602277;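 active = inhibition of the reporter signal at or above 50%; inactive = inhibition below 50%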). The following applies: HEK293-TLR3 RL24 IRF3 luciferase reporter, at 10 µM, stronger effect = higher value.

Chain of Voltage-gated potassium channel subunit beta-2 (Rattus norvegicus) (P62483 whole entry, looked up): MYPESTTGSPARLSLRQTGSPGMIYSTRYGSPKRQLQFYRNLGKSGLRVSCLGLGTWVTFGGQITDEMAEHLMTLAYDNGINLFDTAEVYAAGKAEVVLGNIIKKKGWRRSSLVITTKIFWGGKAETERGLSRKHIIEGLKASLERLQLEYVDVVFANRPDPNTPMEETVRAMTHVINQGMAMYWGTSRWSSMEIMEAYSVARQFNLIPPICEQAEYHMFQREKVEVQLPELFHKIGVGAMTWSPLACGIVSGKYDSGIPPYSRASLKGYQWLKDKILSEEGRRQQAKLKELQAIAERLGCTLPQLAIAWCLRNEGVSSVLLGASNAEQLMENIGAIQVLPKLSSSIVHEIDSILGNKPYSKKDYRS

By inhibition is commonly meant the relative decrease from the control value, in per cent. Turning to `CCOC(=O)CSc1nnc(-c2ccc(S(=O)(=O)N3CCOCC3)cc2)n1-c1ccccc1`, in experiment [1], the cell count stood at 193. Moreover, the inhibition was -21.3% (inactive) in experiment [1], -19.3% (inactive) in experiment [3], 10.2% (inactive) in experiment [7] and 17.7% (inactive) in experiment [8]. Further, in experiment [2], the inhibition of aggregation was -7.9% (inactive). The results for the nuclei count in experiment [2] and in experiment [3] were 88.6% and 94.3%, respectively. The fluorescence slope in experiment [4] is -0.486 (inactive); in experiment [6], 0.00502 (inactive). Moreover, the NADPH fluorescence slope in experiment [5] is -3.1e-05 (inactive).

As to `CCCN1CCN(CCCNC(=O)Cn2nc(-c3ccc(Cl)cc3)ccc2=O)CC1`, in experiment [1], the cell count is 514. The inhibition was 13.6% (inactive) in experiment [1], -205% (inactive) in experiment [3], 9.94% (inactive) in experiment [7] and 11.9% (inactive) in experiment [8]. The inhibition of aggregation in experiment [2] is 0.1% (inactive). In addition, the results for the nuclei count in experiment [2] and in experiment [3] were 106% and 131%, respectively. Further, the fluorescence slope in experiment [4] was -0.552 (inactive); in experiment [6], 0.00614 (inactive). For the same compound, the NADPH fluorescence slope in experiment [5] is -8.1e-05 (inactive).

On to `CCc1cc2c(NCCC(=O)O)nc(C)nc2s1`, for which the cell count in experiment [1] was 222. The inhibition was -13.7% (inactive) in experiment [1], -7.8% (inactive) in experiment [3], 2.05% (inactive) in experiment [7] and 15.1% (inactive) in experiment [8]. The inhibition of aggregation in experiment [2] is 13.8% (inactive). For the same compound, the nuclei count in experiment [2] was determined as 79%; in experiment [3], 104%. Besides, the fluorescence slope is -0.575 (inactive) in experiment [4] and 0.00598 (inactive) in experiment [6]. Moreover, the NADPH fluorescence slope in experiment [5] was -4e-05 (inactive).

In the case of `CS(=O)(=O)N(CC(=O)O)c1cccc(Cl)c1`, in experiment [1], the cell count amounted to 358. The inhibition in experiment [1] was 9.8% (inactive); in experiment [3], -49% (inactive); in experiment [7], -12.6% (inactive); in experiment [8] it was -6.52% (inactive). In addition, the inhibition of aggregation in experiment [2] was -14.9% (inactive). In addition, the nuclei count in experiment [2] worked out at 106%; in experiment [3], 121%. The fluorescence slope was -0.544 (inactive) in experiment [4] and 0.00338 (inactive) in experiment [6]. Besides, in experiment [5], the NADPH fluorescence slope is -0.00014 (inactive).

With `O=S(=O)(c1ccc2c(c1)OCCO2)N(Cc1ccc(F)cc1)Cc1nnc(-c2cccs2)o1`, in experiment [1], the cell count was 383. For the same compound, the inhibition was -21.4% (inactive) in experiment [1], -14.4% (inactive) in experiment [3], 13.3% (inactive) in experiment [7] and 26.7% (inactive) in experiment [8]. Moreover, the inhibition of aggregation in experiment [2] was -14.7% (inactive). Further, the nuclei count in experiment [2] turned out to be 106%; in experiment [3], 119%. Moreover, the fluorescence slope is -0.543 (inactive) in experiment [4] and 0.00797 (inactive) in experiment [6]. Moreover, in experiment [5], the NADPH fluorescence slope is -0.000116 (inactive).

For the compound `CCn1c(=O)cc(SCC(=O)NCCN2CCN(Cc3ccccc3)CC2)c2ccccc21`, the cell count in experiment [1] came to 478. In addition, the inhibition in experiment [1] is 4.3% (inactive); in experiment [3] it was 14.7% (inactive); in experiment [7], 16.8% (inactive); in experiment [8] it was 47.8% (inactive). The inhibition of aggregation in experiment [2] was 21.3% (inactive). Moreover, the figures for the nuclei count in experiment [2] and in experiment [3] were 93.3% and 108%, respectively. Further, the values for the fluorescence slope in experiment [4] and in experiment [6] were -0.559 (inactive) and 0.00537 (inactive), respectively. In addition, the NADPH fluorescence slope in experiment [5] was 3.3e-05 (inactive).

Consider `O=C(COC(=O)C1=COCCO1)Nc1ccccc1Oc1ccccc1`, for which the cell count in experiment [1] came to 672. The inhibition in experiment [1] is 9.6% (inactive); in experiment [3] it was -33.5% (inactive); in experiment [7] it was 1.11% (inactive); in experiment [8], 8.4% (inactive). The inhibition of aggregation in experiment [2] is 31% (inactive). For the same compound, the nuclei count came to 90.2% in experiment [2] and 103% in experiment [3]. The fluorescence slope was -0.541 (inactive) in experiment [4] and 0.00561 (inactive) in experiment [6]. Further, in experiment [5], the NADPH fluorescence slope was -2.5e-05 (inactive).

With `CCOc1ccc(NC(=O)c2ccncc2)cc1`, the cell count in experiment [1] came to 631. Further, the inhibition in experiment [1] is 3.6% (inactive); in experiment [3], -122% (inactive); in experiment [7] it was -5.38% (inactive); in experiment [8], -19.1% (inactive). In experiment [2], the inhibition of aggregation was 8.2% (inactive). Also, the nuclei count in experiment [2] was 98.3%; in experiment [3], 106%. Also, the fluorescence slope is -0.466 (inactive) in experiment [4] and 0.0047 (inactive) in experiment [6]. Also, the NADPH fluorescence slope in experiment [5] is -4.7e-05 (inactive).

With `COc1cccc(NS(=O)(=O)c2cc(C)sc2C)c1`, the cell count in experiment [1] was 311. In addition, the inhibition is -5.7% (inactive) in experiment [1], -57% (inactive) in experiment [3], 3.14% (inactive) in experiment [7] and 24.9% (inactive) in experiment [8]. Further, in experiment [2], the inhibition of aggregation is 3.3% (inactive). Besides, the figures for the nuclei count in experiment [2] and in experiment [3] were 93% and 113%, respectively. Besides, the values for the fluorescence slope in experiment [4] and in experiment [6] were -0.467 (inactive) and 0.00503 (inactive), respectively. In experiment [5], the NADPH fluorescence slope is -1.8e-05 (inactive).

Turning to `FC(F)Sc1nnc(-c2cccs2)n1-c1ccccc1`, the cell count in experiment [1] came out at 824. Also, the inhibition was -5% (inactive) in experiment [1], -146% (inactive) in experiment [3], 17.7% (inactive) in experiment [7] and 31% (inactive) in experiment [8]. Moreover, the inhibition of aggregation in experiment [2] was -10.1% (inactive). The nuclei count in experiment [2] is 95.3%; in experiment [3], 122%. In addition, the fluorescence slope in experiment [4] is -0.532 (inactive); in experiment [6], 0.00612 (inactive). Besides, the NADPH fluorescence slope in experiment [5] was -3.2e-05 (inactive).

Take `CC(=O)NCCn1c(SCC(=O)NCC2CCCO2)nc2ccccc2c1=O` (stereo not drawn): in experiment [1], the cell count worked out at 515. Moreover, the inhibition in experiment [1] is -8.5% (inactive); in experiment [3], 21.7% (inactive); in experiment [7], 3.29% (inactive); in experiment [8], 12.9% (inactive). Besides, the inhibition of aggregation in experiment [2] was 4.3% (inactive). Also, the nuclei count in experiment [2] came out at 110%; in experiment [3], 103%. Further, the fluorescence slope in experiment [4] is -0.471 (inactive); in experiment [6] it was 0.00516 (inactive). Moreover, the NADPH fluorescence slope in experiment [5] was 5.6e-05 (inactive).

`CC(=O)N1CCc2cc(S(=O)(=O)NCCC3=CCCCC3)ccc21`: in experiment [1], the cell count is 399. Moreover, the inhibition in experiment [1] is 3.5% (inactive); in experiment [3], -71.2% (inactive); in experiment [7], 12.2% (inactive); in experiment [8], -2.52% (inactive). The inhibition of aggregation in experiment [2] was -11.2% (inactive). Also, the nuclei count is 123% in experiment [2] and 141% in experiment [3]. Moreover, the fluorescence slope is -0.425 (inactive) in experiment [4] and 0.00546 (inactive) in experiment [6]. In experiment [5], the NADPH fluorescence slope is 3.5e-05 (inactive).

On to `CCC(=O)Nc1ccc(NC(=O)CSc2nnnn2C(C)C)cc1`, for which the cell count in experiment [1] came out at 667. Moreover, the inhibition was -8.1% (inactive) in experiment [1], -74.4% (inactive) in experiment [3], 14.9% (inactive) in experiment [7] and 16.2% (inactive) in experiment [8]. The inhibition of aggregation in experiment [2] was -6% (inactive). Also, the nuclei count worked out at 74.9% in experiment [2] and 129% in experiment [3]. Further, the fluorescence slope in experiment [4] is -0.461 (inactive); in experiment [6] it was 0.00465 (inactive). Moreover, in experiment [5], the NADPH fluorescence slope is -4.3e-05 (inactive).
